Screening results as filed in PubChem.
This is a sample that favours compounds with a hit; in the whole collection about 1% have one here.
bCat nuc transl = modulators of beta-catenin nuclear translocation. 190,000 compounds, 0.3% hits. HeLa beta-catenin nuclear translocation, immunofluorescence imaging. AID 1665. nuclear translocation activity, % at 5 µM;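 active = nuclear translocation activity above 50% at 5 µM, with a well cell count of 50 or more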;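 also: per-cell ratio of nuclear to cytoplasmic median beta-catenin stain intensity; plate controls were DMSO negative control for no effect and GSK-3 inhibitor IX positive control for full effect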
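test system = HeLa cells, endogenous beta-catenin | dosing = single 5 µM dose plus 0.02–20 µM confirmation series | times = compound treatment 24 h, 37°C, 5% CO2 | technique = beta-catenin immunofluorescence imaging with DAPI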
NOD2-RIPK2 inh = inhibitors of human NOD2-RIPK2 interaction; O43353; CHO BLA complementation NOD2-RIPK2, CCF4 ratio; inhibition, % at 4.98 µM; 360,000 compounds, 0.38% hits; AID 624267; in the data active = inhibition above about 21%;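 also: 0% = vehicle only and 100% = reference blocker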
Target sequence (O43353 whole entry, looked up): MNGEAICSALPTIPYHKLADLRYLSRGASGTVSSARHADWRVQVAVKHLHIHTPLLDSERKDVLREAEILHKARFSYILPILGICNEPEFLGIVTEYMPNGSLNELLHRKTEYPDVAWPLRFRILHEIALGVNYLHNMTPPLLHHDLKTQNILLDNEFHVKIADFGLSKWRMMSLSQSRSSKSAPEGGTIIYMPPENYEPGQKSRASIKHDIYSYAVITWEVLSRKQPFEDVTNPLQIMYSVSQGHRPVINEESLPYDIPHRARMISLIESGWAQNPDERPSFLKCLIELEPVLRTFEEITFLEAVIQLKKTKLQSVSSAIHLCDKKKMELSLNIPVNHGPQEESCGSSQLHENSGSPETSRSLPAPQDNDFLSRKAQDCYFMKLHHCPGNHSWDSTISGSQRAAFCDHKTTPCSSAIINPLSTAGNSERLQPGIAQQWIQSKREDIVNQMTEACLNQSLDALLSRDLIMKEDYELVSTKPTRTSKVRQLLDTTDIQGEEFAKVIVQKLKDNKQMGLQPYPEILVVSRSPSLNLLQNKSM
TLR9-MyD88 inh = blocks human TLR9 binding to MyD88; inhibition, % at 4.98 µM; 340,000 compounds, 0.21% hits; CHO BLA complementation TLR9-MyD88, CCF4 FRET ratio; AID 504734; Q9NR96+Q99836;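 active = inhibition above the mean over all tested compounds plus 3 SD, cut at about 21% in these data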;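 also: 0% = DMSO only wells and 100% = clavulanate BLA inhibitor control wells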
MT stabilizer = microtubule stabilization, imaging screen | HeLa tubulin immunostaining HCS, 24 h; share of cells brighter than vehicle mean+2SD | % tubulin-high responders, % at 10 µM | 200,000 compounds, 0.83% hits | AID 2205;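 active = plate Z-score above 3 for both tubulin-high and condensed-nucleus cell shares, with cell loss under 80%, at 10 µM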;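 also: anti alpha tubulin signal scored within the nucleus-defined area of each cell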
TLR4-MyD88 BLA = blocks binding of human TLR4 to MyD88; O00206+Q99836; HeLa CL3-4 TLR4/MyD88 BLA complementation, FRET ratio; inhibition, % at 8.4 µM; 200,000 compounds, 0.18% hits; in the data active = inhibition above about 25%;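 also: 0% = vehicle and 100% = reference inhibitor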
Hsp70 activator = Hsp70 transcriptional activation, primary screen; HeLa Hsp70 promoter luciferase reporter, luminescence; scaled: vehicle 0, proteasome-inhibitor control 100%; activation, % at 10 µM; 200,000 compounds, 0.04% hits;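 active = activation above the mean across all tested compounds plus 3 SD, cutoff set per campaign, cut at about 5.5% in these data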;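 also: 100% = MG132 at 30 µM as the positive control and 0% = DMSO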
Starred values were filed as active, the others as inactive; . = not tested or not shown.

SMILES	bCat nuc transl	NOD2-RIPK2 inh	TLR9-MyD88 inh	MT stabilizer	TLR4-MyD88 BLA	Hsp70 activator
O=[N+]([O-])c1ccc(/C=C/C2=NN(c3ccccc3)C(c3ccco3)C2)cc1 (stereo unspecified)	.	4	11	8	17	0
O=C(CC(c1ccccc1)c1ccccc1)Nc1ccc(Cl)cn1	-4	-2	-3	53*	8	0
O=C(COc1ccc(S(=O)(=O)N2CCOCC2)cc1)Nc1ccc(Cl)c(C(F)(F)F)c1	2	-15	2	32*	3	0
CCCCn1c(CN2CCN(c3cccc(Cl)c3)CC2)nc2c1c(=O)[nH]c(=O)n2C	1	5	-2	35*	10	0
CC(=O)Nc1ccc(CN2C(=O)C(C)ON=C2c2ccccc2-c2ccco2)cc1 (stereo unspecified)	.	7	.	.	.	.
O=C(NCC(c1ccco1)N1CCc2ccccc2C1)c1ccc(Br)cc1 (stereo unspecified)	.	-2	2	.	.	.
COc1ccc(N2c3ccccc3CN(Cc3ccccc3)CC2Cc2cc(OC)c(OC)c(OC)c2)cc1 (stereo unspecified)	.	-8	-6	.	.	.
COc1ccc(S(=O)(=O)Nc2cc([N+](=O)[O-])ccc2OC)cc1	7	-12	-11	28*	-4	0
Cc1ccc2[nH]c(-c3ccccc3)cc(=O)c2c1	93*	2	11	43*	-4	1
COc1ccccc1C(C(=O)c1ccccc1)c1ccc(O)cc1 (stereo unspecified)	.	6	.	.	.	.
Cc1ccc2nc(C3CCCN(C(=S)Nc4cccc(C)c4C)C3)[nH]c2c1 (stereo unspecified)	0	-1	-6	29*	1	0
N#CC1=C(N)Oc2cc(N)ccc2C1c1cccnc1 (stereo unspecified)	0	7	-2	24*	-1	0
Cc1ccc(CSCC(=O)Nc2ccccc2C(=O)O)cc1	.	-7	0	.	.	.
Cn1c2c(c(=O)[nH]c1=O)C(c1cccc(O)c1)C1=C(N2)c2ccccc2C1=O (stereo unspecified)	3	4	-4	20*	-2	0
Cc1cc(NC(=O)CSc2nc(C3CC3)nc3sc(C)c(C)c23)no1	267*	-5	-5	34*	-16	0
COc1cc(OC)cc(C(=O)N/N=C/c2ccc(OC)c(COc3ccc(F)cc3)c2)c1	213*	3	-4	16	-4	0
COc1ccc(C2C(C#N)=C(N)Oc3c2ccc2cccnc32)cc1OC (stereo unspecified)	61*	8	-3	16*	10	0
CC/C(=N\NC(=O)CCC(=O)NCc1ccccc1)c1ccc(O)cc1	43	9	2	12*	14	0
COc1ccccc1-c1cnc(C(O)c2cccc(F)c2)[nH]1 (stereo unspecified)	.	-3	.	.	.	.
COc1ccc2c(c1)C(C)=CC(C)(C)N2S(=O)(=O)c1ccc(Br)cc1	76*	4	-4	5	-3	0
c1ccc(-n2cnc3cc(NCc4cccs4)ccc32)cc1	8	-6	5	41*	9	0
COc1ccc(CN2C(=O)c3ccccc3C2c2nnnn2-c2c(C)cccc2C)cc1OC (stereo unspecified)	.	-3	.	.	.	.
CN(C)CCCNc1nc2cc(-c3ccc4c(ccn4C)c3)sc2c(=O)n1C	.	3	.	.	.	.
O=C1/C(=C\c2ccc3ccccc3c2)CCCc2ccccc21	50*	-8	5	30*	6	0
COc1ccc(CCNC(=O)COC(=O)Cc2c[nH]c3ccccc23)cc1OC	.	1	-4	.	.	.
SMILES	bCat nuc transl	NOD2-RIPK2 inh	TLR9-MyD88 inh	MT stabilizer	TLR4-MyD88 BLA	Hsp70 activator
COc1ccc([N+](=O)[O-])cc1NS(=O)(=O)c1ccc(C)cc1	-1	-9	-5	.	.	.
CNC(=O)c1[nH]nc2c1CCc1ccccc1-2	.	-1	0	.	.	.
CC1=NOC(=O)/C1=C\c1ccc(-c2cccc(Cl)c2)o1	-1	9	17	3	13	0
CC(C)(C)OC(=O)N[C@@H](Cc1ccccc1)c1nnc(SCC(N)=O)o1	0	-4	-16	.	.	.
Cc1ccc(C(=O)Nc2ncc(Cc3ccc(SC(F)F)cc3)s2)cc1	135*	5	-3	7	3	0
CCC(=O)NCCc1nc2cc(NC(=O)c3ccco3)ccc2n1C	.	-5	-4	.	.	.
O=C(NC(Cc1ccccc1)C(=O)NC(Cc1ccccc1)C(=O)O)c1ccccc1 (stereo unspecified)	0	-1	1	0	4	0
CCN(C(=O)COC(=O)c1ccc(-n2c(C)ccc2C)cc1)c1c(N)n(Cc2ccccc2)c(=O)[nH]c1=O	.	-4	-8	.	.	.
